The source made the active and inactive calls. No cut-off for these calls is given here.
Columns and labels:
Glucocorticoid receptor = target: T1, Glucocorticoid receptor (Homo sapiens, UniProt P04150); experiment: Antagonist activity at human GR ligand binding domain expressed in african green monkey COS7 cells in presence of Dexamethasone by Gal4 hybrid assay; type: cell-based, COS-7
T1 sequence (P04150 whole entry): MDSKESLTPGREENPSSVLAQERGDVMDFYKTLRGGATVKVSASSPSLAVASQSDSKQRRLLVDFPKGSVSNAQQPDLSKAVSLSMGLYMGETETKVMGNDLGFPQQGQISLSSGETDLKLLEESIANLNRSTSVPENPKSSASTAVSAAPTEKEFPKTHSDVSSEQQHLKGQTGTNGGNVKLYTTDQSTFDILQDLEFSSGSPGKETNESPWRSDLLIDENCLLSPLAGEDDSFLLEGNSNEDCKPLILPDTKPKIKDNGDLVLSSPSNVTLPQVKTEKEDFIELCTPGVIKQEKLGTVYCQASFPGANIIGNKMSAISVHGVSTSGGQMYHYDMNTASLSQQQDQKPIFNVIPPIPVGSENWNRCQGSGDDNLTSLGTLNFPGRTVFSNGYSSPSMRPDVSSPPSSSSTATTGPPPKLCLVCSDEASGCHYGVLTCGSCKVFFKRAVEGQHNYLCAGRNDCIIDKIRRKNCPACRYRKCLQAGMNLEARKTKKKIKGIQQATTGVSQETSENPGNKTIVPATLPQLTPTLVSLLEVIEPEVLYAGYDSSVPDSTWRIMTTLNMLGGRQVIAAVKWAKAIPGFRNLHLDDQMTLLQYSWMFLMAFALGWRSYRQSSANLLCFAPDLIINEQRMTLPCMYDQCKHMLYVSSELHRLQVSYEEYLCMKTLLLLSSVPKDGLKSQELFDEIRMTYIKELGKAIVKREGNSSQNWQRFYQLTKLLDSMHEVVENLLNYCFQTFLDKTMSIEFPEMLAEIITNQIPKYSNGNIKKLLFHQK

[1] = target: T2, Mineralocorticoid receptor (Homo sapiens) (UniProt P08235); experiment: Agonist activity at human MR ligand binding domain receptor expressed in african green monkey COS7 cells by Gal4 hybrid assay; type: cell-based; conditions: COS-7
T2 sequence (whole entry): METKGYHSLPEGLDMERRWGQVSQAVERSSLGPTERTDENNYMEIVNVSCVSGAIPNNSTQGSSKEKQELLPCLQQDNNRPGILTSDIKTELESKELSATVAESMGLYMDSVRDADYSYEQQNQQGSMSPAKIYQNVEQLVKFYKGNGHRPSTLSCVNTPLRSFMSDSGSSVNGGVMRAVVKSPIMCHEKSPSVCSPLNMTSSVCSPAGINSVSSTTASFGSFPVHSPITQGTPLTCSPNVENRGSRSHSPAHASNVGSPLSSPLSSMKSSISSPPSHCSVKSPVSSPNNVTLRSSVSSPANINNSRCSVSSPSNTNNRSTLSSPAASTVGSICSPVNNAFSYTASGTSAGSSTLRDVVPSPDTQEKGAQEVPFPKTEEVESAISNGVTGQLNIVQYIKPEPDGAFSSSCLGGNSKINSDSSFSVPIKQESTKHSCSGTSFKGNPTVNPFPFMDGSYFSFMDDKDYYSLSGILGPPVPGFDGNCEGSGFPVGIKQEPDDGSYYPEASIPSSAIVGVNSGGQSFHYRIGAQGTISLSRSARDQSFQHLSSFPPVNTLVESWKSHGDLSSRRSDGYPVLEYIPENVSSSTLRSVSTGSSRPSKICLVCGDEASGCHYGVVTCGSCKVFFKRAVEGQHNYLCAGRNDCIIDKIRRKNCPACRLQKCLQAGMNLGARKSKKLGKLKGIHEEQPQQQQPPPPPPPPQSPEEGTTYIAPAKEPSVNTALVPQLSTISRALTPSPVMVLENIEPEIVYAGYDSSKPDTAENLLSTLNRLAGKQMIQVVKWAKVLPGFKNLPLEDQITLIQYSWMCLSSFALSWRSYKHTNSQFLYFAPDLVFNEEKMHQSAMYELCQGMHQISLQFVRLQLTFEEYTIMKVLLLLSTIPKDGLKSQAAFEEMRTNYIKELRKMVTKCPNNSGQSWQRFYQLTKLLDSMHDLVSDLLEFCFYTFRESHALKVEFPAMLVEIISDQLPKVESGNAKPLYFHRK
Method in brief: (§1)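 Gal4-steroid receptor LBD fusion plasmid plus GAL4_UAS (5 copies, E1b TATA)-luciferase reporter, 50 ng/well each, transfected 16 h into COS-7 cells grown in phenol red-free DMEM with 10% charcoal/dextran-treated FBS. Compound treatment 20 h, then luciferase read-out. Antagonist mode uses 3 nM aldosterone (hMR) or 5 nM 17β-estradiol (hER). Values are the average of at least duplicate determinations.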

[2] = target: T3, Mineralocorticoid receptor (Homo sapiens, UniProt P08235); experiment: Antagonist activity at human MR ligand binding domain expressed in african green monkey COS7 cells in presence of aldosterone by Gal4 hybrid assay; type: cell-based, COS-7; method in brief: as §1
T3 sequence (P08235 whole entry): T2 sequence (whole entry)

[3] = target: T4, Estrogen receptor (Homo sapiens) (UniProt P03372); experiment: Agonist activity at human ER ligand binding domain expressed in african green monkey COS7 cells by Gal4 hybrid assay; type: cell-based; conditions: COS-7; method in brief: as §1
T4 sequence (whole entry): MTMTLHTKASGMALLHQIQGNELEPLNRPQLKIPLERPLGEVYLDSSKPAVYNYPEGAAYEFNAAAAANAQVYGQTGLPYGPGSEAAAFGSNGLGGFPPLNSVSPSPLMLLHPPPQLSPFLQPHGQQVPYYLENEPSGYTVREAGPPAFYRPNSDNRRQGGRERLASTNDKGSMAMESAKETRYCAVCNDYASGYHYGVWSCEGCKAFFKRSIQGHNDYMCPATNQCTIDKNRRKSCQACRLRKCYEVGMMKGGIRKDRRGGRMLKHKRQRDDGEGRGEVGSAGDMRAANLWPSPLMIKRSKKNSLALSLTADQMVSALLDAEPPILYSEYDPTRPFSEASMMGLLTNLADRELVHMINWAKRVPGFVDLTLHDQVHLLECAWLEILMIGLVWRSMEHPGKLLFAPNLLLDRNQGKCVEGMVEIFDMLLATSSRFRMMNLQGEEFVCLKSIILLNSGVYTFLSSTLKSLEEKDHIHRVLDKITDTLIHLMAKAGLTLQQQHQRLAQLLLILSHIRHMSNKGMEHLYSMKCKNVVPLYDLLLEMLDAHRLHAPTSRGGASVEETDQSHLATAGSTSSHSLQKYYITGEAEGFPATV

Estrogen receptor = target: T5, Estrogen receptor (Homo sapiens, UniProt P03372); experiment: Antagonist activity at human ER ligand binding domain expressed in african green monkey COS7 cells in presence of 17-beta-estradiol by Gal4 hybrid assay; type: cell-based, COS-7; method in brief: as §1
T5 sequence (P03372 whole entry): T4 sequence (whole entry)

Androgen receptor = target: T6, Androgen receptor (Homo sapiens, UniProt P10275)
T6 sequence (P10275 whole entry): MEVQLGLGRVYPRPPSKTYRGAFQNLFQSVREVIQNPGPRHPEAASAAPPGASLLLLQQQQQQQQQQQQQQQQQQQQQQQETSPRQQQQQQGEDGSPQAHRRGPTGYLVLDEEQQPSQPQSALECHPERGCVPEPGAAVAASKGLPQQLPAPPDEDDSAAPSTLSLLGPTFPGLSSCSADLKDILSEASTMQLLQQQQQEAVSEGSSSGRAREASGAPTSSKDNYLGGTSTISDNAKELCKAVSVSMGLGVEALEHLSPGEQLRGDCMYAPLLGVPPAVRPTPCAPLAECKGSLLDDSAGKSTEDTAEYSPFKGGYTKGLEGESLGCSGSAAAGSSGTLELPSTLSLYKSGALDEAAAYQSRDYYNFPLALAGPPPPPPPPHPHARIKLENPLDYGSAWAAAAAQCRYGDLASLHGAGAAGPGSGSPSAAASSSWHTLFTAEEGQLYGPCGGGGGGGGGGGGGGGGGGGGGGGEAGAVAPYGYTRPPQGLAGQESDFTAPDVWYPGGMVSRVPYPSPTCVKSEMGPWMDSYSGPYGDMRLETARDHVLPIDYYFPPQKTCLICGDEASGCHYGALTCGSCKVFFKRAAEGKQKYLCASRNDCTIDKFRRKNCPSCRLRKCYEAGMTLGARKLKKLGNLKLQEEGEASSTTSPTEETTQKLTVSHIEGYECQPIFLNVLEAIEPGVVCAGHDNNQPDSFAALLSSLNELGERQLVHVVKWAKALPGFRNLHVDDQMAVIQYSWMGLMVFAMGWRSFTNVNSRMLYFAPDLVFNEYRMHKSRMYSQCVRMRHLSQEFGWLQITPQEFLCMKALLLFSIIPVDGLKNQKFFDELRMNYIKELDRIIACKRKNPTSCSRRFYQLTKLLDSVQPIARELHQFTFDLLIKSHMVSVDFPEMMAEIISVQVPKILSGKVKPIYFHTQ

COC[C@]1(OC)CC[C@H]2[C@@H]3CCC4=CC(=O)CCC4=C3[C@@H](c3ccc(/C=N/O)cc3)C[C@@]21C [ASOPRISNIL]
IC50 (Glucocorticoid receptor): 85 nM | Activity [1]: inactive | IC50 [2]: 1600 nM | Activity [3]: inactive | IC50 (Estrogen receptor): 1900 nM | IC50 (Androgen receptor): 6.1 nM

From ChEMBL document CHEMBL1144664, “Design, synthesis, and SAR of new pyrrole-oxindole progesterone receptor modulators leading to 5-(7-fluoro-3,3-dimethyl-2-oxo-2,3-dihydro-1H-indol-5-yl)-1-methyl-1H-pyrrole-2-carbonitrile (WAY-255348)” (J Med Chem, 2008)
